Laboratory results published in ChEMBL document CHEMBL1125170, “A novel series of selective leukotriene antagonists: exploration and optimization of the acidic region in 1,6-disubstituted indoles and indazoles” (1990).
“And” between values parts separate entries of the source, which are not always exact repeats. Equal values may be shown once.

Key:
Format in all cases: functional, Trachea
[1] = species: Cavia porcellus; assay: In vitro antagonism of 8 nM of peptidoleukotriene (LTE4) induced contraction of guinea pig tracheal spirals at 1 X E-7M concentration
How it was run: (§1)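 Guinea pig tracheal spirals held at 37 °C in modified Krebs' (mM: NaCl 119, KCl 4.6, CaCl2 1.8, MgCl2 0.5, NaHCO3 24.9, NaH2PO4 1.0, glucose 11.1) plus indomethacin 5 μM, resting tension 2 g, isometric recording. After reproducible 8 nM LTE4 responses, compound added for 10 min, then rechallenged. % inhibition is adjusted for the paired vehicle tissue. At least four spirals, paired t test.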

[2] = species: Cavia porcellus; assay: Dissociation constant KB = [antagonist]/(dose ratio -1). KB determined in guinea pig tracheal spirals with LTE4 as agonist.
How it was run: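 Isolated guinea pig tracheal strips in Krebs' buffer with indomethacin (5 μM), 37 °C, 95% O2/5% CO2, resting tension 2 g. Carbachol (30 μM) sets the maximum. Antagonist incubated 30 min, then cumulative LTE4 concentration–response curves in log increments, one curve per tissue. EC50 by linear regression, paired vehicle controls. KB = [antagonist]/(DR − 1) (Furchgott).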

[3] = species: Cavia porcellus; assay: In vitro antagonism of 8 nM of peptidoleukotriene (LTE4) induced contraction of guinea pig tracheal spirals at 10 X E-7M concentration; how it was run: as §1
[4] = species: Cavia porcellus; assay: In vitro antagonism of 8 nM of peptidoleukotriene (LTE4) induced contraction of guinea pig tracheal spirals at 100 X E-7M concentration; how it was run: as §1
[5] = species: Cavia porcellus; assay: In vitro antagonism of 8 nM of peptidoleukotriene (LTE4) induced contraction of guinea pig tracheal spirals at 33 X E-7M concentration; how it was run: as §1

Row | SMILES | pKB [2] | Antagonism [4] | further results
1 | COc1cc(C(=O)O)ccc1Cn1ccc2ccc(NC(=O)CC3CCCC3)cc21 |  |  | Antagonism [1]: 34%
2 | COc1cc(-c2nn[nH]n2)ccc1Cn1ccc2ccc(NC(=O)OC3CCCC3)cc21 | 7.6 |  | Antagonism [3]: 62%
3 | CCCCC(CC)C(=O)Nc1ccc2ccn(Cc3cccc(C(=O)O)c3)c2c1 (stereo unspecified) |  | 31% | 
4 | CCCCC(CC)C(=O)Nc1ccc2ccn(Cc3c(OC)cc(C(=O)NS(=O)(=O)c4ccccc4)cc3OC)c2c1 (stereo unspecified) | 8 |  | Antagonism [1]: 72%
5 | CCCCC(CC)C(=O)Nc1ccc2cnn(Cc3ccc(-c4nn[nH]n4)cc3OC)c2c1 (stereo unspecified) | 7.1 |  | Antagonism [3]: 100%
6 | COc1ccc(OC)c(S(=O)(=O)NC(=O)c2ccc(Cn3ccc4ccc(NC(=O)CC5CCCC5)cc43)c(OC)c2)c1 | 9.1 |  | 
7 | CCCCC(CC)C(=O)Nc1ccc2ccn(Cc3ccc(C(=O)Nc4ccccc4C(=O)O)cc3OC)c2c1 (stereo unspecified) |  | 34% | 
8 | COc1cc(C(=O)NS(=O)(=O)c2ccccc2Cl)ccc1Cn1ccc2ccc(NC(=O)CC3CCCC3)cc21 | 9.8 |  | 
9 | CCCCC(CC)C(=O)Nc1ccc2ccn(Cc3ccc(C(=O)NS(=O)(=O)c4ccccc4C)cc3OC)c2c1 (stereo unspecified) | 8.9 |  | 
10 | CCCCC(CC)C(=O)Nc1ccc2ccn(Cc3ccc(C(=O)NS(=O)(=O)C(C)C)cc3OC)c2c1 (stereo unspecified) |  |  | Antagonism [3]: 47%
11 | CCCCC(CC)C(=O)Nc1ccc2ccn(Cc3ccc(C(=O)NS(=O)(=O)c4ccc(OC)cc4)cc3OC)c2c1 (stereo unspecified) | 7.4 |  | 
12 | CCCCC(CC)C(=O)Nc1ccc2ccn(Cc3ccc(S(=O)(=O)NC(=O)c4ccccc4)cc3)c2c1 (stereo unspecified) |  | 37% | 
13 | CCCCC(CC)C(=O)Nc1ccc2ccn(Cc3ccc(C(=O)O)cc3OCCCC#N)c2c1 (stereo unspecified) |  | 84% | Antagonism [5]: 33%
14 | CCCCC(CC)C(=O)Nc1ccc2ccn(Cc3ccc(C(=O)O)cc3OCCCc3nnn[nH]3)c2c1 (stereo unspecified) |  |  | Antagonism [3]: 32%
15 | COc1cc(C(=O)NS(=O)(=O)c2cccs2)ccc1Cn1ccc2ccc(NC(=O)CC3CCCC3)cc21 | 9.6 |  | 
16 | COc1cc(-c2nn[nH]n2)ccc1Cn1ncc2ccc(NC(=O)OC3CCCC3)cc21 | 7.7 |  | Antagonism [1]: 58%; Antagonism [3]: 100%
17 | COc1cc(C(=O)NS(=O)(=O)c2ccc3ccccc3c2)ccc1Cn1ccc2ccc(NC(=O)CC3CCCC3)cc21 | 8.3 |  | 
18 | CCCCC(CC)C(=O)Nc1ccc2ccn(Cc3ccc(C(=O)NS(=O)(=O)Cc4ccccc4)cc3OC)c2c1 (stereo unspecified) |  | 89% | 
19 | CCCCC(CC)C(=O)Nc1ccc2ccn(Cc3ccc(C(=O)N[S+]([O-])c4ccccc4)cc3OC)c2c1 (stereo unspecified) |  |  | Antagonism [5]: 34%
20 | COc1cc(C(=O)NS(=O)(=O)c2ccccc2C)ccc1Cn1ncc2ccc(NC(=O)CC3CCCC3)cc21 | 10.9 |  | 
21 | CCCCC(CC)C(=O)Nc1ccc2ccn(Cc3ccc(C(=O)NS(=O)(=O)c4ccccc4)c(OC)c3)c2c1 (stereo unspecified) |  |  | Antagonism [1]: 52%
22 | CCCCC(CC)C(=O)Nc1ccc2ccn(Cc3ccc(C(=O)NS(=O)(=O)c4ccccc4)cc3)c2c1 (stereo unspecified) | 6.8 |  | Antagonism [1]: 42%
23 | CCCCC(CC)C(=O)Nc1ccc2ccn(Cc3ccc(C(=O)O)c(OC)c3)c2c1 (stereo unspecified) |  |  | Antagonism [3]: 15%
24 | CCCCC(CC)C(=O)Nc1ccc2ccn(Cc3ccc(OC)c(C(=O)O)c3)c2c1 (stereo unspecified) |  | 28% | 
25 | COc1cc(C(=O)NS(=O)(=O)c2ccccc2OC)ccc1Cn1ccc2ccc(NC(=O)CC3CCCC3)cc21 | 9.7 |  | 
26 | CCCCCC(=O)Nc1ccc2ccn(Cc3ccc(-c4nn[nH]n4)cc3OC)c2c1 |  |  | Antagonism [5]: 86%; Antagonism [3]: 32%
27 | CCCCC(CC)C(=O)Nc1ccc2ccn(Cc3ccc(/C=C/C(=O)O)cc3OC)c2c1 (stereo unspecified) |  | 31% | 

Row | SMILES | pKB [2] | Antagonism [4] | further results
28 | CCCCC(CC)C(=O)Nc1ccc2ccn(Cc3ccc(C(=O)NS(C)(=O)=O)cc3OC)c2c1 (stereo unspecified) |  |  | Antagonism [3]: 100% and 60%
29 | CCCCC(CC)C(=O)Nc1ccc2ccn(Cc3ccc(C(=O)NS(=O)(=O)c4ccc(Cl)cc4)cc3OC)c2c1 (stereo unspecified) | 7.8 |  | 
30 | COc1cc(C(=O)NS(=O)(=O)c2ccccn2)ccc1Cn1ccc2ccc(NC(=O)CC3CCCC3)cc21 | 8.9 |  | 
31 | COc1cc(C(=O)NS(=O)(=O)c2cc(C)ccc2C)ccc1Cn1ccc2ccc(NC(=O)CC3CCCC3)cc21 | 8.4 |  | 
32 | CCCCC(CC)C(=O)Nc1ccc2ccn(Cc3ccc(C(=O)NO)cc3OC)c2c1 (stereo unspecified) |  | 38% | 
33 | CCCCC(CC)C(=O)Nc1ccc2ccn(Cc3ccc(C(=O)O)c(Br)c3)c2c1 (stereo unspecified) |  |  | Antagonism [5]: 33%
34 | CCCCC(CC)C(=O)Nc1ccc2ccn(Cc3ccc(C(=O)O)cc3F)c2c1 (stereo unspecified) |  | 86% | 
35 | COc1cc(C(=O)NS(=O)(=O)c2ccccc2C)ccc1Cn1ncc2ccc(NC(=O)OC3CCCC3)cc21 | 10.2 |  | 
36 | CCCCC(CC)C(=O)Nc1ccc2ccn(Cc3ccc(C(=O)NS(=O)(=O)c4ccc(F)cc4)cc3OC)c2c1 (stereo unspecified) | 7.7 |  | 
37 | CCCCC(CC)C(=O)Nc1ccc2ccn(Cc3ccc(C(=O)O)cc3)c2c1 (stereo unspecified) |  | 44% | 
38 | COc1cc(C(=O)NS(=O)(=O)c2ccccc2N)ccc1Cn1ccc2ccc(NC(=O)CC3CCCC3)cc21 | 9.9 |  | 
39 | CCCCC(CC)C(=O)Nc1ccc2ccn(Cc3ccc(S(=O)(=O)O)cc3)c2c1 (stereo unspecified) |  | 48% | 
40 | CCCCC(CC)C(=O)Nc1ccc2ccn(Cc3ccc(C(=O)C(C#N)S(=O)(=O)c4ccccc4)cc3OC)c2c1 (stereo unspecified) | 8.1 |  | Antagonism [1]: 73%
41 | CCCCC(CC)C(=O)Nc1ccc2ccn(Cc3ccc(C(=O)NS(=O)(=O)c4ccc([N+](=O)[O-])cc4)cc3OC)c2c1 (stereo unspecified) | 7.7 |  | 
42 | CCCCC(CC)C(=O)Nc1ccc2ccn(Cc3ccc(C(=O)Nc4nn[nH]n4)cc3OC)c2c1 (stereo unspecified) |  | 62% | Antagonism [3]: 20%
43 | COc1cc(C(=O)N(C)S(=O)(=O)c2ccccc2)ccc1Cn1ccc2ccc(NC(=O)CC3CCCC3)cc21 |  |  | Antagonism [1]: 42%
44 | CCCCC(CC)C(=O)Nc1ccc2ccn(Cc3ccc(C(=O)NS(=O)(=O)c4ccc(C)cc4)cc3OC)c2c1 (stereo unspecified) | 8.4 |  | 
45 | CCCCC(CC)C(=O)Nc1ccc2ccn(Cc3ccc(C(=O)CS(=O)(=O)c4ccccc4)cc3OC)c2c1 (stereo unspecified) |  |  | Antagonism [3]: 59%
46 | CCCCC(CC)C(=O)Nc1ccc2ccn(Cc3ccc(C(=O)O)cc3Cl)c2c1 (stereo unspecified) |  | 44% | 
47 | CCCCC(CC)C(=O)Nc1ccc2ccn(Cc3ccc(C(=O)O)cc3C)c2c1 (stereo unspecified) |  | 91% | Antagonism [5]: 21%
48 | CCCCC(CC)C(=O)Nc1ccc2ccn(Cc3c(OC)cc(C(=O)O)cc3OC)c2c1 (stereo unspecified) |  |  | Antagonism [3]: 63%
49 | CCCCOC(=O)Nc1ccc2ccn(Cc3ccc(-c4nn[nH]n4)cc3OC)c2c1 | 7.2 |  | Antagonism [3]: 68%
50 | CCCCC(CC)C(=O)Nc1ccc2ccn(Cc3cccc(C(=O)O)c3OC)c2c1 (stereo unspecified) |  | 38% | 
51 | COc1cc(C(=O)NS(=O)(=O)c2c(C)cccc2Cl)ccc1Cn1ccc2ccc(NC(=O)CC3CCCC3)cc21 | 8.8 |  | 
52 | CCCCOc1cc(C(=O)O)ccc1Cn1ccc2ccc(NC(=O)C(CC)CCCC)cc21 (stereo unspecified) |  | 83% | Antagonism [5]: 44%
53 | CCCCC(CC)C(=O)Nc1ccc2ccn(Cc3ccc(C(=O)NCC(=O)O)cc3OC)c2c1 (stereo unspecified) |  | 43% | 
